These results are taken from ChEMBL document CHEMBL1125219, “A selective, reversible, competitive inhibitor of monoamine oxidase A containing no nitrogen, with negligible potentiation of tyramine-induced blood pressure rise” (J Med Chem, 1991).

Data set [1] addresses T1, Amine oxidase [flavin-containing] A (Rattus norvegicus, UniProt P21396).
T1 sequence (P21396 whole entry): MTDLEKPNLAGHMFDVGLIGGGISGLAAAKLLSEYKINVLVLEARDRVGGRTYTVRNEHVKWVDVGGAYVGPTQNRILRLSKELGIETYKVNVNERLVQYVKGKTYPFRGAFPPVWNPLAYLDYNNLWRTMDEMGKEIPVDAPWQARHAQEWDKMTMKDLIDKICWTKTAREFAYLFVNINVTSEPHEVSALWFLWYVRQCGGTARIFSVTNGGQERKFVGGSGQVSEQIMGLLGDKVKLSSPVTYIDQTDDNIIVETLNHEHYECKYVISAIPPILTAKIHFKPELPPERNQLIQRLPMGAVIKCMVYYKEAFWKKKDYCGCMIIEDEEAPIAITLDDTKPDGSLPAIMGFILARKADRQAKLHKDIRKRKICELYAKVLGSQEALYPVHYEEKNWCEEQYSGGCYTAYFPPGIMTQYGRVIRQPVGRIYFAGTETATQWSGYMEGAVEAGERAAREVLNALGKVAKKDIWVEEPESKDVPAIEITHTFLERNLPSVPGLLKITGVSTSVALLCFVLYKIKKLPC
Put plainly: The compound was tested ex vivo for inhibition of Monoamine Oxidase A in rat brain. The format is functional, tissue-based.

For data set [2], the target named is T1, Amine oxidase [flavin-containing] A. Put plainly: The compound was tested in vitro for inhibition of Monoamine Oxidase A from rat brain. Put shortly: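 Double-label radiometric assay on washed rat brain mitochondria with the test agent in vitro. Substrates were at about twice Km, and each activity was independent of the other.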
Data set [3] has the same target. Put plainly: The compound was tested ex vivo for percentage inhibition of Monoamine Oxidase A in rat brain at 20 mg/kg; NS=No significant inhibition. The format is functional, organism-based. More on the design: dose 20 mg/kg.
Data set [4] shares this target. Put plainly: The compound was tested ex vivo for percentage inhibition of Monoamine Oxidase A in rat brain at 30 mg/kg. The format is functional, organism-based. More on the design: dose 30 mg/kg.
Data set [5] shares this target. Put plainly: The compound was tested ex vivo for percentage inhibition of Monoamine Oxidase A in rat brain at 20 mg/Kg. Format: functional, tissue-based.
In data set [6] the target is T2, Amine oxidase [flavin-containing] A (Homo sapiens, UniProt P21397).
T2 sequence (P21397 whole entry): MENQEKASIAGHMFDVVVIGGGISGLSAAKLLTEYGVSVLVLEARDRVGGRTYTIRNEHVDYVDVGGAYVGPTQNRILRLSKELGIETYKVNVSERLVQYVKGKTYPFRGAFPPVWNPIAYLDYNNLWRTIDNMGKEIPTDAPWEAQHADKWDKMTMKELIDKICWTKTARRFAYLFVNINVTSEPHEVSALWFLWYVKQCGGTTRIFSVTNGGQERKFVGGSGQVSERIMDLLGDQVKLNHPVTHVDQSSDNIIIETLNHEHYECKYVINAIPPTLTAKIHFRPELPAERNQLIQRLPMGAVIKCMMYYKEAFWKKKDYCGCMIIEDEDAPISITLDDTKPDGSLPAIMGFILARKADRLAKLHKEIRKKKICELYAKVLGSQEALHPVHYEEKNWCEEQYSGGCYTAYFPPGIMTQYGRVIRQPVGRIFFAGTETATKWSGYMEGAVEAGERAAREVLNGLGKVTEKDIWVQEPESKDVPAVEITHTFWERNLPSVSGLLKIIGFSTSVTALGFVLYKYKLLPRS
Put plainly: In vitro binding affinity towards Monoamine Oxidase A in human.

Data set [7] addresses T1, Amine oxidase [flavin-containing] A. The data set can be described thus: In vitro binding affinity towards Monoamine Oxidase A in rat.
Data set [8] shares this target. The data set can be described thus: In vivo effective dose against Monoamine Oxidase A in rat brain. The format is functional, organism-based.

For orientation: ED50 means the midpoint of the dose-response relation. Low values mean greater potency, high ones weaker potency. As a reminder, the IC50 is the point on the concentration scale where inhibition reaches its midpoint. For orientation: inhibition means the percentage by which the read-out fell short of the control. A higher inhibition goes with strong suppression. One may read the Ki as a dissociation constant, usually derived from enzyme kinetics or from competition with a known ligand. The low end stands for tighter binding, the high end for weaker binding.

In turn, `CC(O)c1cccc2c1S(=O)(=O)c1ccccc1O2` (configuration not stated) gave an ED50 in data set [1] of 30 mg/kg. Also, the IC50 in data set [2] was 400 nM.
Regarding `O=C(O)Cc1cccc2c1S(=O)(=O)c1ccccc1O2`, the Inhibition entry in data set [3] was “Not Active”. For the same compound, 30000 nM corresponded to half-maximal inhibition in data set [2] (IC50).
`CC(=O)c1cccc2c1S(=O)(=O)c1ccccc1O2` registered an inhibition at 30 mg/kg in data set [4] of 70%. Moreover, in data set [2], the IC50 was determined as 2000 nM.
For the compound `C=Cc1cccc2c1S(=O)(=O)c1ccccc1O2`, the median effective dose (ED50) in data set [1] was determined as 20 mg/kg. The compound further had a half-maximal inhibitory concentration (IC50) in data set [2] of 40 nM.
Regarding `O=S1(=O)c2ccccc2Oc2cccc(CCO)c21`, in data set [2], the concentration for half-maximal inhibition (IC50) amounted to 20 nM. In data set [5], this compound registered an inhibition at 20 mg/kg of 55%.
Turning to `CCc1cccc2c1S(=O)(=O)c1ccccc1O2`, the values for the ED50 in data set [1] and in data set [8] were 20 mg/kg and 8 mg/kg, respectively. This compound also yielded an IC50 in data set [2] of 35 nM. The Ki in data set [6] and in data set [7] was 10 nM each time.
`O=S1(=O)c2ccccc2Oc2cccc(C(O)CO)c21` (configuration not stated) had an ED50 in data set [1] of 20 mg/kg. Further, in data set [2], half-maximal inhibition (IC50) was put at 1200 nM.
